Results of several laboratories.
Compare with care: the assays were run in different laboratories.
Target: Muscarinic acetylcholine receptor M2 (CHRM2, Homo sapiens, UniProt P08172)
Tested at: 10 µM
Sequence (P08172 1-466, as in one of the studies): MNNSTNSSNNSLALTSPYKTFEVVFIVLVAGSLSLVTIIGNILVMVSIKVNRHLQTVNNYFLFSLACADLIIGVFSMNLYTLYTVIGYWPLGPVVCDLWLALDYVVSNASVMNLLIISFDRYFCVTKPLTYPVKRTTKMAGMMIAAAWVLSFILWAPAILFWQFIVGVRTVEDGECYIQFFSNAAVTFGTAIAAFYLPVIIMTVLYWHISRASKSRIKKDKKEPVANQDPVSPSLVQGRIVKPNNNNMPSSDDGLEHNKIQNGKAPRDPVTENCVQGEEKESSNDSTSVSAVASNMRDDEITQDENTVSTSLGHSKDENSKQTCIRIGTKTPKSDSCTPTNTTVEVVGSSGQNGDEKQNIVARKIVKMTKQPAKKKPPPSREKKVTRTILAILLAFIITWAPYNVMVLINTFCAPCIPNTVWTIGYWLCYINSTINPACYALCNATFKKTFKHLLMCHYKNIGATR

SMILES	assay	inhibition [%]
O=C(Nc1ccc(S(=O)(=O)N2CCC(Cl)CC2)cc1)c1ccc([N+](=O)[O-])o1	ligand displacement, radioligand	10
COc1cc(NC(C)=O)c(Cl)cc1C(=O)Nc1nccs1	cell-free assay	-25.3
N#Cc1cc(Cn2c(N3CCCC3)nc3ccccc32)ccc1F	ligand displacement	7.75
CC1CCN(c2ccnc(NCc3cn(C)cn3)n2)CC1	ligand displacement	7.21
O=C1N=C(N2CCCCN2)S/C1=C\c1ccc(F)cc1O	ligand displacement, radioligand	< 10
CCN(Cc1ccccc1C(F)(F)F)C(=O)C1CCN(S(=O)(=O)c2ccc3[nH]ncc3c2)CC1	ligand displacement, radioligand	1
CCCNc1nc2ccccc2n1Cc1ccc(Cl)cc1	ligand displacement	13.7
CCN(CC)c1ccc(C2Nc3ccc(C(=O)c4ccccc4)cc3NC3=C2C(=O)CC(C)(C)C3)cc1 (centres unmarked)	ligand displacement, radioligand	-1
O=C(c1ccc(Cl)cc1)N(Cc1ccccc1)C1CCCCC1	cell-free assay	38.2
Ic1cccc2cnccc12	ligand displacement, radioligand	0
O=C(NNS(=O)(=O)c1ccccc1F)c1cc(F)cc(-c2ccccn2)c1	cell-free assay	15.9
